Laboratory results published in ChEMBL document CHEMBL5143728, “Next-Generation Diprovocims with Potent Human and Murine TLR1/TLR2 Agonist Activity That Activate the Innate and Adaptive Immune Response” (J Med Chem, 2022).

Columns and labels:
Toll-like receptor 1/2 [1] = target: T1, Toll-like receptor 1/2 (Homo sapiens, UniProt O60603+Q15399); test: Agonist activity at TLR1/TLR2 in human THP-1 derived macrophages assessed as stimulation of TNF alpha release measured for 4 hrs by ELISA based assay relative to diprovocim-1; type: cell-based; design: Activity: concentration or dose not given beside the values; settings: filed as agonist
T1 sequence (O60603 whole entry): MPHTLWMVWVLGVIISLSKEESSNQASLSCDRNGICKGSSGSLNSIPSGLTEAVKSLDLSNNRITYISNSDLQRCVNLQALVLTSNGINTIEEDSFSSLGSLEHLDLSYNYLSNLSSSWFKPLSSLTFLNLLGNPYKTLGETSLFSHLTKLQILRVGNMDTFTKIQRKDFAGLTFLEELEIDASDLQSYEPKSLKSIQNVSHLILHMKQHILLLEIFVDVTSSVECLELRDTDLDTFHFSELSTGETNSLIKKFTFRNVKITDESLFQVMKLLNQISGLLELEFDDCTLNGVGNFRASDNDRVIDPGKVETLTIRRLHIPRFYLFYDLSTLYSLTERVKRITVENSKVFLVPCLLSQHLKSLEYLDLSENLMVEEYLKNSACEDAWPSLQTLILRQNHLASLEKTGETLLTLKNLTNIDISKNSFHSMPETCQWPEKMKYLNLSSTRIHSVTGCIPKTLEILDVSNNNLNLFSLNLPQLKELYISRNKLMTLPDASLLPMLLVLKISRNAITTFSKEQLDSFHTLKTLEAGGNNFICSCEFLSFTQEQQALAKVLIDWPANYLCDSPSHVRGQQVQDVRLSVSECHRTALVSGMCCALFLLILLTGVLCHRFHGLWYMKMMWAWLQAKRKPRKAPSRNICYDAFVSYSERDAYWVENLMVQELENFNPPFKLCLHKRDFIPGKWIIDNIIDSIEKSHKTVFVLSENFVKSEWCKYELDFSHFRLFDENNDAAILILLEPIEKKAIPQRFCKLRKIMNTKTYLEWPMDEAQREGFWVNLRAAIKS
T1 sequence (Q15399 whole entry): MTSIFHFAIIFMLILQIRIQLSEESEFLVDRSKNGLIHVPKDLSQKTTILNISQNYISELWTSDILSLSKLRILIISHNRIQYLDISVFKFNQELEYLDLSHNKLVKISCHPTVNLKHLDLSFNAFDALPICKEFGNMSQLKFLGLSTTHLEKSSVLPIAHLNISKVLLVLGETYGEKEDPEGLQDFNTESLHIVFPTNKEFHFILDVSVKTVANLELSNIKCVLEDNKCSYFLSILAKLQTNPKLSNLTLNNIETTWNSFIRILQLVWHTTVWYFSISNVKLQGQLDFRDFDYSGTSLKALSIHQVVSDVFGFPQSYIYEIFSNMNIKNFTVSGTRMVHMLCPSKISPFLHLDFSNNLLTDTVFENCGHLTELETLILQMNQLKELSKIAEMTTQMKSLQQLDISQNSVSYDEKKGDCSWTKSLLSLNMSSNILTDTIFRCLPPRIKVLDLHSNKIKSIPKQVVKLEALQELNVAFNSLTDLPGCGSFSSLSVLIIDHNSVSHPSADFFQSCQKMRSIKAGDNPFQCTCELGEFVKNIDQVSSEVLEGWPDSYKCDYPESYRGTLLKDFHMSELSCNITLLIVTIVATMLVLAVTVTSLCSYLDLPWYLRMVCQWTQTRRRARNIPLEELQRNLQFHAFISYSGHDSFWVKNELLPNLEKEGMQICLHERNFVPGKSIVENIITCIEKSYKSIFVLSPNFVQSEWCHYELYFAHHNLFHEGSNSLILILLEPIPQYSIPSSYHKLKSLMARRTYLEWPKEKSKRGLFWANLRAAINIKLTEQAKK
Procedure, shortened: (§1)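 THP-1 cells differentiated with 100 nM PMA in RPMI/10% FBS for 24 h, washed, then rested 24 h in fresh medium. Seeded at 0.5 × 10⁵ cells/well and exposed to graded compound concentrations for 4 h, with final DMSO held at 0.1%. LPS served as positive control and DMSO as negative control. Supernatant human TNF-α was read by ELISA. EC50 from duplicate means.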

Toll-like receptor 1/2 [2] = target: T1, Toll-like receptor 1/2; test: Agonist activity at TLR1/TLR2 in human THP-1 derived macrophages assessed as stimulation of TNF alpha release measured for 4 hrs by ELISA based assay; type: cell-based; procedure, shortened: as §1
Toll-like receptor 1/2 [3] = target: Toll-like receptor 1/2 (Mus musculus, UniProt Q9EPQ1+Q9QUN7); test: Agonist activity at TLR1/TLR2 in wild type C57BL/6J mouse macrophages assessed as stimulation of TNF alpha release measured for 4 hrs by ELISA based assay; type: cell-based, Macrophage
Chain of Toll-like receptor 1/2 (Mus musculus, UniProt Q9EPQ1+Q9QUN7) (Q9QUN7 whole entry): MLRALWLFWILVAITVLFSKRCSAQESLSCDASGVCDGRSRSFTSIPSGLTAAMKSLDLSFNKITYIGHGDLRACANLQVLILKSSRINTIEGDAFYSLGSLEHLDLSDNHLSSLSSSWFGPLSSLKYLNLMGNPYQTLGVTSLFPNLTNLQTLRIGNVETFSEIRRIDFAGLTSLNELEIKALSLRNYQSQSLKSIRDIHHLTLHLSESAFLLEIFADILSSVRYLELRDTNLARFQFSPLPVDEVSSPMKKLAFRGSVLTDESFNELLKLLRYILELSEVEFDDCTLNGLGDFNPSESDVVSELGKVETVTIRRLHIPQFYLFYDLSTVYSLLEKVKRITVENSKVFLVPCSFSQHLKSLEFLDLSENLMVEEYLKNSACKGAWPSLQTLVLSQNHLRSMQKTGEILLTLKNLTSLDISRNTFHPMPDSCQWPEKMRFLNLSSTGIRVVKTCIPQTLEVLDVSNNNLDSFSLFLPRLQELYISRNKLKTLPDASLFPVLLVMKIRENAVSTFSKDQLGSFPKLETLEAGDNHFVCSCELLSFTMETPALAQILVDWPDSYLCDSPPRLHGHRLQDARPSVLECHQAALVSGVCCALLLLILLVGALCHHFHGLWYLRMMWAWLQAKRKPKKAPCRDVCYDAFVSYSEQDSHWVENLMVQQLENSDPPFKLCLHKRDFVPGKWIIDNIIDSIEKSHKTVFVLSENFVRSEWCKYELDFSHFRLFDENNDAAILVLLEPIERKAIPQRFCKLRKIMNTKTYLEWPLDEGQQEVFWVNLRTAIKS
Chain of Toll-like receptor 1/2 (Mus musculus, UniProt Q9EPQ1+Q9QUN7) (Q9EPQ1 whole entry): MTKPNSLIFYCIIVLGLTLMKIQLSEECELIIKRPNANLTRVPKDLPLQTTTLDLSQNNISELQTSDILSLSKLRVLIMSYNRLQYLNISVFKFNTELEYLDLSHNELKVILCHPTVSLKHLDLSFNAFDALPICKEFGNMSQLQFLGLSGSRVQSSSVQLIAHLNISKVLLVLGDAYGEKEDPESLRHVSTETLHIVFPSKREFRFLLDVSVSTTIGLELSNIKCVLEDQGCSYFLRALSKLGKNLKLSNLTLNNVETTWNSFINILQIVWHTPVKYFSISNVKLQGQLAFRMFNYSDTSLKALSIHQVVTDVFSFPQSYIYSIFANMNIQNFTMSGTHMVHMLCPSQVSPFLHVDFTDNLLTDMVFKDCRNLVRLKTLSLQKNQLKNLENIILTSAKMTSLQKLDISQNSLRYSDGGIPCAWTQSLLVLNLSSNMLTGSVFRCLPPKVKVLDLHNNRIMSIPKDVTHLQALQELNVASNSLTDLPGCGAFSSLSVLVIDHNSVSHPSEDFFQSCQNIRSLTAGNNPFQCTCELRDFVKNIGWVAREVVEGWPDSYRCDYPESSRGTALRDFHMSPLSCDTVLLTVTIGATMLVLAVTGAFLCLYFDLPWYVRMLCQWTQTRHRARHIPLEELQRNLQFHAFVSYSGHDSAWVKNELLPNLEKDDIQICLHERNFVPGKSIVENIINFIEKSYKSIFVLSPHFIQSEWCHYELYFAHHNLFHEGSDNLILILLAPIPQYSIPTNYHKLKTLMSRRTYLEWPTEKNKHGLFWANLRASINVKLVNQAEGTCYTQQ
Procedure, shortened: (§2)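 Thioglycolate-elicited peritoneal macrophages from wild type C57BL/6J mice, harvested by PBS lavage 4 d after i.p. 4% thioglycolate. Cultured in DMEM/10% FBS at 37 °C, 5% CO2, seeded at 1 × 10⁵ cells/well and exposed to graded compound concentrations for 4 h, with final DMSO ≤0.5% held constant. LPS served as positive control. Supernatant mouse TNF-α was read by ELISA. EC50 from duplicate means.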

[4] = target: Toll-like receptor 1/2 (Mus musculus) (UniProt Q9QUN7+Q9EPQ1); test: Agonist activity at TLR1/TLR2 in wild type C57BL/6J mouse macrophages assessed as stimulation of TNF alpha release measured for 4 hrs by ELISA based assay relative to diprovocim-1; type: cell-based; design: Activity: concentration or dose not given beside the values; settings: Macrophage, filed as agonist; procedure, shortened: as §2

Compound	Activity (Toll-like receptor 1/2 [1])	EC50 (Toll-like receptor 1/2 [2])	EC50 (Toll-like receptor 1/2 [3])	Emax (Toll-like receptor 1/2 [1])	Emax [4]	Activity [4]
O=C(O)[C@@H]1CN(C(=O)c2ccc(C(=O)N3C[C@@H](C(=O)N[C@H]4C[C@@H]4c4ccccc4)[C@H](C(=O)N[C@H]4C[C@@H]4c4ccccc4)C3)cc2)C[C@H]1C(=O)N[C@H]1C[C@@H]1c1ccccc1	110%	200 nM	> 5000 nM	–	–	–
CCCCCCCCCCCCCCNC(=O)[C@@H]1CN(C(=O)c2ccc(C(=O)N3C[C@@H](C(=O)N[C@H]4C[C@@H]4c4ccccc4)[C@H](C(=O)N[C@H]4C[C@@H]4c4ccccc4)C3)cc2)C[C@H]1C(=O)N[C@H]1C[C@@H]1c1ccccc1	–	0.1 nM	1.1 nM	150%	100%	–
COC(=O)CCCCCCCCCCCNC(=O)[C@@H]1CN(C(=O)c2ccc(C(=O)N3C[C@@H](C(=O)N[C@H]4C[C@@H]4c4ccccc4)[C@H](C(=O)N[C@H]4C[C@@H]4c4ccccc4)C3)cc2)C[C@H]1C(=O)N[C@H]1C[C@@H]1c1ccccc1	100%	0.2 nM	–	–	–	100%
CCCCCCCCCCNC(=O)[C@@H]1CN(C(=O)c2ccc(C(=O)N3C[C@@H](C(=O)N[C@H]4C[C@@H]4c4ccccc4)[C@H](C(=O)N[C@H]4C[C@@H]4c4ccccc4)C3)cc2)C[C@H]1C(=O)N[C@H]1C[C@@H]1c1ccccc1	–	0.1 nM	650 nM	100%	260%	–
CCCCCCCCCCCCNC(=O)[C@@H]1CN(C(=O)c2ccc(C(=O)N3C[C@@H](C(=O)N[C@H]4C[C@@H]4c4ccccc4)[C@H](C(=O)N[C@H]4C[C@@H]4c4ccccc4)C3)cc2)C[C@H]1C(=O)N[C@H]1C[C@@H]1c1ccccc1	–	0.1 nM	2.1 nM	110%	100%	–
O=C(NCCCCCCCCCCO)[C@@H]1CN(C(=O)c2ccc(C(=O)N3C[C@@H](C(=O)N[C@H]4C[C@@H]4c4ccccc4)[C@H](C(=O)N[C@H]4C[C@@H]4c4ccccc4)C3)cc2)C[C@H]1C(=O)N[C@H]1C[C@@H]1c1ccccc1	–	0.5 nM	50 nM	–	–	–
CNC(=O)CCCCCCCCCCCNC(=O)[C@@H]1CN(C(=O)c2ccc(C(=O)N3C[C@@H](C(=O)N[C@H]4C[C@@H]4c4ccccc4)[C@H](C(=O)N[C@H]4C[C@@H]4c4ccccc4)C3)cc2)C[C@H]1C(=O)N[C@H]1C[C@@H]1c1ccccc1	120%	–	–	–	–	150%
CC(=O)NCC(=O)OCCCCCCCCCCCCNC(=O)[C@@H]1CN(C(=O)c2ccc(C(=O)N3C[C@@H](C(=O)N[C@H]4C[C@@H]4c4ccccc4)[C@H](C(=O)N[C@H]4C[C@@H]4c4ccccc4)C3)cc2)C[C@H]1C(=O)N[C@H]1C[C@@H]1c1ccccc1	90%	–	–	–	–	180%
CC(C)(C)OC(=O)NCC(=O)NCC(=O)OCCCCCCCCCCCCNC(=O)[C@@H]1CN(C(=O)c2ccc(C(=O)N3C[C@@H](C(=O)N[C@H]4C[C@@H]4c4ccccc4)[C@H](C(=O)N[C@H]4C[C@@H]4c4ccccc4)C3)cc2)C[C@H]1C(=O)N[C@H]1C[C@@H]1c1ccccc1	110%	–	–	–	–	110%
CC(C)(C)OC(=O)N[C@@H](CCCCNC(=O)OCC1c2ccccc2-c2ccccc21)C(=O)OCCCCCCCCCCCCNC(=O)[C@@H]1CN(C(=O)c2ccc(C(=O)N3C[C@@H](C(=O)N[C@H]4C[C@@H]4c4ccccc4)[C@H](C(=O)N[C@H]4C[C@@H]4c4ccccc4)C3)cc2)C[C@H]1C(=O)N[C@H]1C[C@@H]1c1ccccc1	100%	–	–	–	–	200%
O=C(O)/C=C/C(=O)NCC(=O)OCCCCCCCCCCCCNC(=O)[C@@H]1CN(C(=O)c2ccc(C(=O)N3C[C@@H](C(=O)N[C@H]4C[C@@H]4c4ccccc4)[C@H](C(=O)N[C@H]4C[C@@H]4c4ccccc4)C3)cc2)C[C@H]1C(=O)N[C@H]1C[C@@H]1c1ccccc1	100%	–	–	–	–	60%
C#CCN(C)CC(=O)OCCCCCCCCCCCCNC(=O)[C@@H]1CN(C(=O)c2ccc(C(=O)N3C[C@@H](C(=O)N[C@H]4C[C@@H]4c4ccccc4)[C@H](C(=O)N[C@H]4C[C@@H]4c4ccccc4)C3)cc2)C[C@H]1C(=O)N[C@H]1C[C@@H]1c1ccccc1	40%	–	–	–	–	100%
Nc1ccc(COCCCCCCCCCCCCNC(=O)[C@@H]2CN(C(=O)c3ccc(C(=O)N4C[C@@H](C(=O)N[C@H]5C[C@@H]5c5ccccc5)[C@H](C(=O)N[C@H]5C[C@@H]5c5ccccc5)C4)cc3)C[C@H]2C(=O)N[C@H]2C[C@@H]2c2ccccc2)cc1	90%	–	–	–	–	130%
COC(=O)CNC(=O)OCCCCCCCCCCCCNC(=O)[C@@H]1CN(C(=O)c2ccc(C(=O)N3C[C@@H](C(=O)N[C@H]4C[C@@H]4c4ccccc4)[C@H](C(=O)N[C@H]4C[C@@H]4c4ccccc4)C3)cc2)C[C@H]1C(=O)N[C@H]1C[C@@H]1c1ccccc1	90%	–	–	–	–	90%
NCCCCCCCCCCCCNC(=O)[C@@H]1CN(C(=O)c2ccc(C(=O)N3C[C@@H](C(=O)N[C@H]4C[C@@H]4c4ccccc4)[C@H](C(=O)N[C@H]4C[C@@H]4c4ccccc4)C3)cc2)C[C@H]1C(=O)N[C@H]1C[C@@H]1c1ccccc1	140%	–	–	–	–	130%
NCC(=O)OCCCCCCCCCCCCNC(=O)[C@@H]1CN(C(=O)c2ccc(C(=O)N3C[C@@H](C(=O)N[C@H]4C[C@@H]4c4ccccc4)[C@H](C(=O)N[C@H]4C[C@@H]4c4ccccc4)C3)cc2)C[C@H]1C(=O)N[C@H]1C[C@@H]1c1ccccc1	100%	–	–	–	–	100%
CN(CC(=O)OCCCCCCCCCCCCNC(=O)[C@@H]1CN(C(=O)c2ccc(C(=O)N3C[C@@H](C(=O)N[C@H]4C[C@@H]4c4ccccc4)[C@H](C(=O)N[C@H]4C[C@@H]4c4ccccc4)C3)cc2)C[C@H]1C(=O)N[C@H]1C[C@@H]1c1ccccc1)C(=O)OC(C)(C)C	100%	–	–	–	–	110%
O=C(O)CCCCCCCCCCCNC(=O)[C@@H]1CN(C(=O)c2ccc(C(=O)N3C[C@@H](C(=O)N[C@H]4C[C@@H]4c4ccccc4)[C@H](C(=O)N[C@H]4C[C@@H]4c4ccccc4)C3)cc2)C[C@H]1C(=O)N[C@H]1C[C@@H]1c1ccccc1	100%	–	–	–	–	110%
Nc1ccc(CCCCCCCCNC(=O)[C@@H]2CN(C(=O)c3ccc(C(=O)N4C[C@@H](C(=O)N[C@H]5C[C@@H]5c5ccccc5)[C@H](C(=O)N[C@H]5C[C@@H]5c5ccccc5)C4)cc3)C[C@H]2C(=O)N[C@H]2C[C@@H]2c2ccccc2)cc1	100%	–	–	–	–	250%

Results, then the compound that gave them:

Activity (Toll-like receptor 1/2 [1])	EC50 (Toll-like receptor 1/2 [2])	EC50 (Toll-like receptor 1/2 [3])	Emax (Toll-like receptor 1/2 [1])	Emax [4]	Activity [4]	Compound
–	17 nM	360 nM	90%	130%	–	CCNC(=O)[C@@H]1CN(C(=O)c2ccc(C(=O)N3C[C@@H](C(=O)N[C@H]4C[C@@H]4c4ccccc4)[C@H](C(=O)N[C@H]4C[C@@H]4c4ccccc4)C3)cc2)C[C@H]1C(=O)N[C@H]1C[C@@H]1c1ccccc1
–	0.25 nM	80 nM	100%	150%	–	CCCCCCNC(=O)[C@@H]1CN(C(=O)c2ccc(C(=O)N3C[C@@H](C(=O)N[C@H]4C[C@@H]4c4ccccc4)[C@H](C(=O)N[C@H]4C[C@@H]4c4ccccc4)C3)cc2)C[C@H]1C(=O)N[C@H]1C[C@@H]1c1ccccc1
–	0.37 nM	17 nM	–	–	–	COC(=O)CCCCCCCCCNC(=O)[C@@H]1CN(C(=O)c2ccc(C(=O)N3C[C@@H](C(=O)N[C@H]4C[C@@H]4c4ccccc4)[C@H](C(=O)N[C@H]4C[C@@H]4c4ccccc4)C3)cc2)C[C@H]1C(=O)N[C@H]1C[C@@H]1c1ccccc1
–	2 nM	30 nM	120%	150%	–	CCCCNC(=O)[C@@H]1CN(C(=O)c2ccc(C(=O)N3C[C@@H](C(=O)N[C@H]4C[C@@H]4c4ccccc4)[C@H](C(=O)N[C@H]4C[C@@H]4c4ccccc4)C3)cc2)C[C@H]1C(=O)N[C@H]1C[C@@H]1c1ccccc1
110%	–	> 500 nM	–	–	–	COC(=O)CCOCCOCCOCCNC(=O)[C@@H]1CN(C(=O)c2ccc(C(=O)N3C[C@@H](C(=O)N[C@H]4C[C@@H]4c4ccccc4)[C@H](C(=O)N[C@H]4C[C@@H]4c4ccccc4)C3)cc2)C[C@H]1C(=O)N[C@H]1C[C@@H]1c1ccccc1
–	–	500 nM	–	–	–	CC(C)(C)OC(=O)CCOCCOCCOCCNC(=O)[C@@H]1CN(C(=O)c2ccc(C(=O)N3C[C@@H](C(=O)N[C@H]4C[C@@H]4c4ccccc4)[C@H](C(=O)N[C@H]4C[C@@H]4c4ccccc4)C3)cc2)C[C@H]1C(=O)N[C@H]1C[C@@H]1c1ccccc1
–	3.8 nM	240 nM	–	–	–	COC(=O)CCCCCCCNC(=O)[C@@H]1CN(C(=O)c2ccc(C(=O)N3C[C@@H](C(=O)N[C@H]4C[C@@H]4c4ccccc4)[C@H](C(=O)N[C@H]4C[C@@H]4c4ccccc4)C3)cc2)C[C@H]1C(=O)N[C@H]1C[C@@H]1c1ccccc1
100%	–	–	–	–	270%	CC(C)(C)OC(=O)COCCCCCCCCCCCCNC(=O)[C@@H]1CN(C(=O)c2ccc(C(=O)N3C[C@@H](C(=O)N[C@H]4C[C@@H]4c4ccccc4)[C@H](C(=O)N[C@H]4C[C@@H]4c4ccccc4)C3)cc2)C[C@H]1C(=O)N[C@H]1C[C@@H]1c1ccccc1
100%	–	–	–	–	230%	CC(C)(C)OCC(=O)OCCCCCCCCCCCCNC(=O)[C@@H]1CN(C(=O)c2ccc(C(=O)N3C[C@@H](C(=O)N[C@H]4C[C@@H]4c4ccccc4)[C@H](C(=O)N[C@H]4C[C@@H]4c4ccccc4)C3)cc2)C[C@H]1C(=O)N[C@H]1C[C@@H]1c1ccccc1
